# Source: PMC9988221 (Journal of Clinical Psychopharmacology, 2023)
# Read-outs that look alike come from different tables or passages of the source.
# Columns and labels:
# Safety and tolerability = assay type: in vivo, human; conditions: this study, healthy male participants
# Method in brief: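 Phase I open-label, single-sequence crossover in healthy men. No specific safety endpoints were set. Counts of participants with treatment-emergent AEs (drug-related, serious, special interest, other significant), including clinically relevant physical and neurological examination findings, were analysed in the treated set. End-of-trial visit was 11–16 days after the last test compound dose.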
# CYP3A4/5 = conditions: human, human liver microsomes
# CYP3A4 mRNA = assay type: in vitro ADME, human; conditions: for Emax for induction of CYP3A4 mRNA levels: 10 to 30 μM BI 425809
# CYP3A4 [1] = test: Basic induction model; parameters: species or system human
# CYP2C19 = CYP2C19 (Homo sapiens, UniProt P33261); test: Reversible CYP inhibition in human liver microsomes, S-mephenytoin substrate
# CYP3A4 [2] = conditions: for Emax for induction of CYP3A4 activity: BI 425809 10 to 30 μM, 48 hours
# CYP2D6 = CYP2D6 (Homo sapiens, UniProt P10635); test: Reversible CYP inhibition in human liver microsomes, dextromethorphan substrate
# human hepatocytes = test: Cell viability of hepatocytes in the induction assay; assay type: cell-based; conditions: hepatocytes from any donor; BI 425809 up to 30 μM
# P-gp = P-gp (Homo sapiens, UniProt P08183); assay type: in vitro ADME
# Method in brief: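 Bidirectional Caco-2 monolayer transport in HBSS with 15 mM HEPES, pH 7.4, after 30 min equilibration. [³H]digoxin (1 μM) went in the donor side, and test compound (1–100 μM) or zosuquidar (1 μM) on both sides. After 30 min preincubation, sampling ran to 90 min and was read by scintillation counting. Papp gave the B-to-A/A-to-B efflux ratio, and IC50 with slope factor came from nonlinear regression of efflux ratio against inhibitor concentration.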
# [3] = assay type: in vivo, human; conditions: once-daily BI 425809 25 mg; midazolam exposure
# CYP2C8 = biological target: T1, CYP2C8 (Homo sapiens, UniProt P10632); test: Reversible CYP inhibition in human liver microsomes, amodiaquine substrate
# T1 sequence (P10632 1-490): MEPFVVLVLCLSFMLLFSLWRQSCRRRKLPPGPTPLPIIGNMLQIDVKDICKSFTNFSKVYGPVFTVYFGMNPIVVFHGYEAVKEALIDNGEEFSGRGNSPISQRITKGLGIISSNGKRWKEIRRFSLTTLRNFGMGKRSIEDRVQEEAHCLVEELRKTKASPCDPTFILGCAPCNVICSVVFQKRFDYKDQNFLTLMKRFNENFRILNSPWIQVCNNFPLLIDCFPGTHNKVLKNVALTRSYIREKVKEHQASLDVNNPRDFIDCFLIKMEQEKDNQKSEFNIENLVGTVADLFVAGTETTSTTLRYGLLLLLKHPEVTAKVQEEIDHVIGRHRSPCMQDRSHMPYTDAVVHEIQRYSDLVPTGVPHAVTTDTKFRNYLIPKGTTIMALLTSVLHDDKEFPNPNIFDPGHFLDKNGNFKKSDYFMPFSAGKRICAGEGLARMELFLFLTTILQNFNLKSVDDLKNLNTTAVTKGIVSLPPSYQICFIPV
# Unbound plasma fraction = assay type: in vitro ADME; conditions: derived from other preclinical studies (data not shown)
# CYP1A2 = biological target: T2, CYP1A2 (Homo sapiens, UniProt P05177); test: Reversible CYP inhibition in human liver microsomes, phenacetin substrate
# T2 sequence (P05177 1-516): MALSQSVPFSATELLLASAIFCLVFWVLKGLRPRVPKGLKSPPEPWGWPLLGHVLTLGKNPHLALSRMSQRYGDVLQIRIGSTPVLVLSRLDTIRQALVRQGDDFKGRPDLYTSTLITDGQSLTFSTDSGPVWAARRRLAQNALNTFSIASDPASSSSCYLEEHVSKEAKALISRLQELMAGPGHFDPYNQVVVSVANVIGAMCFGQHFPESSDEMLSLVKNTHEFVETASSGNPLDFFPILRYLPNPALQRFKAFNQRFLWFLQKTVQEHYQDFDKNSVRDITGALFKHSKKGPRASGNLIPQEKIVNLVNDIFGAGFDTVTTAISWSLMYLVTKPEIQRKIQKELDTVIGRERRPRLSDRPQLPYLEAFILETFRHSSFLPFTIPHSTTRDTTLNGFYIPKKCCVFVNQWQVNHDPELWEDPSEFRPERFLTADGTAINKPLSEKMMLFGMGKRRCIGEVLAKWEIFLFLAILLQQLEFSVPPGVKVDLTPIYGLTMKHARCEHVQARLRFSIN
# [4] = Attainment of BI 425809 steady state; assay type: in vivo, human
# CYP2C9 = CYP2C9 (Homo sapiens, UniProt P11712); test: Reversible CYP inhibition in human liver microsomes, diclofenac substrate
# CYP2B6 = biological target: T3, CYP2B6 (Homo sapiens, UniProt P20813); test: Reversible CYP inhibition in human liver microsomes, bupropion substrate
# T3 sequence (P20813 1-491): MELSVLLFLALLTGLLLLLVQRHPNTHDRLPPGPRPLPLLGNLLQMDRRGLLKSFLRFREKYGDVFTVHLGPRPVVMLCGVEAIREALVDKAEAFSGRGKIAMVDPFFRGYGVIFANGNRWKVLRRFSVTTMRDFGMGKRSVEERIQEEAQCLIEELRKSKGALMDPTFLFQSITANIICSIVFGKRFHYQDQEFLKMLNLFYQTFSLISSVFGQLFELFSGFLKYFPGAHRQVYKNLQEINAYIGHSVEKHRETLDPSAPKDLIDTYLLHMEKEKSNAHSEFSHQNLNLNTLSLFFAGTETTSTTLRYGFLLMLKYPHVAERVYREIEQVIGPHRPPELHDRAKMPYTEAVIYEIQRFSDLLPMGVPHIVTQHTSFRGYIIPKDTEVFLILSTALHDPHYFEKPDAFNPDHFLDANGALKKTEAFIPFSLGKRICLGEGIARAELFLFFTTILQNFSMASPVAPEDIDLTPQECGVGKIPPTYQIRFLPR
# [5] = cited from earlier work
# CYP3A4 [6] = test: in vitro; conditions: human, Emax for induction of CYP3A4 activity, % of positive control effect
# P-gp, sequence (P08183 whole entry): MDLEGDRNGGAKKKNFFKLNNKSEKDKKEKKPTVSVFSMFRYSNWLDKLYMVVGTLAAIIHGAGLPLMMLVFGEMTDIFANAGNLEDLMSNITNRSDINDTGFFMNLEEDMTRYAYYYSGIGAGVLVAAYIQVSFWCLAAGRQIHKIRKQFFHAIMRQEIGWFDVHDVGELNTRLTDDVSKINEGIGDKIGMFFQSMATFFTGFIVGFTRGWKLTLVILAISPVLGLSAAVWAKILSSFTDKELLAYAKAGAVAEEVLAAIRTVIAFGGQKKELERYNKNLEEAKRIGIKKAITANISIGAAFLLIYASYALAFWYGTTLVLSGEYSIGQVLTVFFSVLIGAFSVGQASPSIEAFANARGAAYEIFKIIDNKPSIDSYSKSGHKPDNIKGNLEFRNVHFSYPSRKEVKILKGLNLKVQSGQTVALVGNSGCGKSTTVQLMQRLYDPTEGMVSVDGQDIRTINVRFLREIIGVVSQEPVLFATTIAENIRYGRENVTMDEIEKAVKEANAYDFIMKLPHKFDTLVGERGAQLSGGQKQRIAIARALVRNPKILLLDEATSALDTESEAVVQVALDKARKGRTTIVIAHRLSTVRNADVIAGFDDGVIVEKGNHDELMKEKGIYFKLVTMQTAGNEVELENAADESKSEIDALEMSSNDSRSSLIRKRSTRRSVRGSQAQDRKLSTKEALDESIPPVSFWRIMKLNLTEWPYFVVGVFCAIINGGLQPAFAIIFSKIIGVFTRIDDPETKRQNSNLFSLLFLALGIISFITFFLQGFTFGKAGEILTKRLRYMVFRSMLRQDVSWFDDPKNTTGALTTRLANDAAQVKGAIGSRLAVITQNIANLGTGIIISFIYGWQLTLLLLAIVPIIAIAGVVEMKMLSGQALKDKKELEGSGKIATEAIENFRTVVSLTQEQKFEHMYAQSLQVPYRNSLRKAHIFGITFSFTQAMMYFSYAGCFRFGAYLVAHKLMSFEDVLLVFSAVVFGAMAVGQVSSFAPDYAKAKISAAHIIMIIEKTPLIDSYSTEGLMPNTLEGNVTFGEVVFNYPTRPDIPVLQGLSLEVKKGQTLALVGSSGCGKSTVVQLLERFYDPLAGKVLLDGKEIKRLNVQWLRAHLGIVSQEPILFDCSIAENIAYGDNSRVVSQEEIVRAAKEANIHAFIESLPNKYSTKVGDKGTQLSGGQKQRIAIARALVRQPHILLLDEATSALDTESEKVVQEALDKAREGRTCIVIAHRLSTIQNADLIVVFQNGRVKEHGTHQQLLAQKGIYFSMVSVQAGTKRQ
# CYP2D6, sequence (P10635 whole entry): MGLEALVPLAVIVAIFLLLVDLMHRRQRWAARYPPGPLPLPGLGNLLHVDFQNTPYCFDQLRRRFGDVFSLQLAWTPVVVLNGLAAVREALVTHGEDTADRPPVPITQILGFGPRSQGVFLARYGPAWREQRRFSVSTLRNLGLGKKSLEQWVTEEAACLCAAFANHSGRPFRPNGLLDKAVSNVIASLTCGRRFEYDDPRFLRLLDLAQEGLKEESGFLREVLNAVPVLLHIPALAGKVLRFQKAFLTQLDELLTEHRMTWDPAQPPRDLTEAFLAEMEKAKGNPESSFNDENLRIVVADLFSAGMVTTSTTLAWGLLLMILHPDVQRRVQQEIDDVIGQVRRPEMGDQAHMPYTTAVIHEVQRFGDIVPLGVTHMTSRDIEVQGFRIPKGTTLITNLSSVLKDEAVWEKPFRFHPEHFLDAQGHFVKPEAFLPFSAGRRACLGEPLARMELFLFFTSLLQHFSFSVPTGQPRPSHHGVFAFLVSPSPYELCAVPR
# CYP2C19, sequence (P33261 whole entry): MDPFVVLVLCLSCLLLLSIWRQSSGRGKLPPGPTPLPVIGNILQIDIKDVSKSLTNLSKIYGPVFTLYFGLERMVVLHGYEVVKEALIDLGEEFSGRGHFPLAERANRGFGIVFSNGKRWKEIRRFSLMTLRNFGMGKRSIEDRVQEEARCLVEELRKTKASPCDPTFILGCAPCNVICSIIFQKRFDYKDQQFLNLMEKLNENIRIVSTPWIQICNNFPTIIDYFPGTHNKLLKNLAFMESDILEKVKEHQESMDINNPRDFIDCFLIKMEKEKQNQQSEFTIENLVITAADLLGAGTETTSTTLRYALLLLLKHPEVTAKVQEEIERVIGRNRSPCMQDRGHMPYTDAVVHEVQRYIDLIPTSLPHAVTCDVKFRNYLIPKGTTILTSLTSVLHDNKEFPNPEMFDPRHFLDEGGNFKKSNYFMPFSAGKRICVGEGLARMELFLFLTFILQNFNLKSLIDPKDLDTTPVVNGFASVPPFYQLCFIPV
# CYP2C9, sequence (P11712 whole entry): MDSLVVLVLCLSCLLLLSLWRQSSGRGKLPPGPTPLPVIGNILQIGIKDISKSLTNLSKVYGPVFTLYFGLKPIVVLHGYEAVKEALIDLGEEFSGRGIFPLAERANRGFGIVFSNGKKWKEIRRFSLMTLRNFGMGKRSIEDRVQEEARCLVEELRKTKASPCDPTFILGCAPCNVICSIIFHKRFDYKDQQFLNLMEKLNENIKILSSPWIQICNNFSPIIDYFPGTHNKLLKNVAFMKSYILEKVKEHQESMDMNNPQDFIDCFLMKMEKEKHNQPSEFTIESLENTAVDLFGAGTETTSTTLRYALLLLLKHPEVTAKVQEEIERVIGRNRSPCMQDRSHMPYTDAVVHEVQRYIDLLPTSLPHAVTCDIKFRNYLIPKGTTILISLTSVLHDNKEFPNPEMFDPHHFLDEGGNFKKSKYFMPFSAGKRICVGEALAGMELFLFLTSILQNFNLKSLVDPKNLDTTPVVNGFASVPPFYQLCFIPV
smiles,measurement,setting,value
C[C@@H](Oc1ccc(S(C)(=O)=O)cc1C(=O)N1C[C@@H]2C[C@]2(c2cc(C(F)(F)F)on2)C1)C(F)(F)F [BI 425809],tolerability,Safety and tolerability,well tolerated
same,IC50,CYP3A4/5,> 100 µM
same,Emax for induction of CYP3A4 mRNA levels,CYP3A4 mRNA; hepatocytes donor 1,14 fold
same,Emax for induction of CYP3A4 mRNA levels,CYP3A4 mRNA; hepatocytes donor 2,13 fold
same,Emax for induction of CYP3A4 mRNA levels,CYP3A4 mRNA; hepatocytes donor 3,37 fold
same,induction of CYP3A4 mRNA levels (in words),"CYP3A4 mRNA; hepatocytes from donors 1, 2, and 3",concentration-dependent induction
same,EC50 at 48 h,"CYP3A4 mRNA; human, sandwich-cultured primary human hepatocytes",1.96 µM
same,Emax for induction of CYP3A4,CYP3A4 mRNA; mRNA levels of all three donors fitted to 3-parameter sigmoidal model,18.7 fold
same,R3 (change in hepatic metabolic clearance of a sensitive CYP3A4 substrate),"CYP3A4 [1]; basic model, 2020 FDA guidance, unbound plasma fraction 0.196",0.12
same,"Imax,u, maximum unbound plasma concentration",CYP3A4 [1]; input of the basic induction model,approximately 121 nM
same,IC50,CYP2C19,> 100 µM
same,Emax for induction of CYP3A4 activity,CYP3A4 [2]; hepatocytes donor 1,10 fold
same,Emax for induction of CYP3A4 activity,CYP3A4 [2]; hepatocytes donor 2,3.4 fold
same,Emax for induction of CYP3A4 activity,CYP3A4 [2]; hepatocytes donor 3,6.6 fold
same,induction of CYP3A4 activity (in words),CYP3A4 [2]; human hepatocytes,Concentration-dependent induction
same,IC50,CYP2D6,> 100 µM
same,cell viability relative to vehicle control,human hepatocytes,No decrease in cell viability
same,IC50,P-gp,14 µM
same,effect on P-gp-mediated transcellular transport of digoxin (in words),"P-gp; Caco-2 cell monolayer, zosuquidar 1 μM, BI 425809 1-100 μM",concentration-dependent inhibition
same,I2/IC50 ratio,P-gp; I2 = dose[mol]/250 mL,approximately 13
same,CYP3A4 induction in vivo (in words),[3],mild inducer of CYP3A4 in vivo
same,IC50,CYP2C8,> 100 µM
same,unbound plasma fraction,Unbound plasma fraction,0.196
same,IC50,CYP1A2,> 100 µM
same,steady state reached by,"[4]; BI 425809 25 mg once daily, Cpre on days 8, 9, 10",≤ 8 days
same,adjusted gMean ratios of Cpre of the compared sampling time points,"[4]; pairwise comparisons of days 8, 9, and 10 in period 2",~100%
same,IC50,CYP2C9,54.9 µM
same,IC50,CYP2B6,> 100 µM
same,"increase of cerebrospinal fluid glycine levels, average","[5]; doses of 10 mg and 25 mg, healthy volunteers",50%
same,tolerability,"[5]; once-daily oral administration up to 75 mg, Phase I studies",generally well tolerated
same,steady state reached after,[5]; previous study,6 days
same,Emax,CYP3A4 [6],37%
